Measured values reported in the RNAGym collection of RNA variant scans (doi:10.1038/s41586-018-0170-7).

B1: tRNA (parent)
chain: GUUCCGUUGGCGUAAUGGUAACGCGUCUCCCUCCUAAGGAGAAGACUGCGGGUUCGAGUCCCGUACGGAACG

Variants of: B1
Test: yeast fitness, log relative to wild type (ln ratio); higher = fitter; tRNA-Arg(CCU), competitive growth, 37 C, 1 M NaCl
How it was run: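 Fitness is the natural log of each genotype's generations divided by the wild type's. Generations were derived as OD-scaled log2 output/input frequency from 125 bp paired-end Illumina counts, weighting replicates by inverse variance. Pools of the tRNA-Arg(CCU) variant library, on a HIS3 centromeric plasmid in BY4742 lacking the chromosomal gene, grew ~6.5 generations (~26.5 h) in SC-HIS 1M NaCl at 37 °C after 4 generations in SC-HIS at 30 °C.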

Variant | yeast fitness (ln)
GCUCCAUUGGCGUAAUGGUAACGCGUUUCCCUCCUAAGGAGAAGACUGCGGGUUCGAGUCCCGUACGGAGUG | -0.282
GCUCCAUUGGCGUAAUGGUAACGCGUUUCCCUCCUAAGGAGAAGACUGCGGGUUCGAGUCCCGUAAGGAUUG | -0.269
GCUCCAUUGGCGUAAUGGUAACGCGUUUCCCUCCUAAGGAGAAGACUGCGGGUUCGAGUCCCGUAUGGAUUG | -0.212
GCUCCAUUGGCGUAAUGGUAACGCGUUUCCCUCCUAAGGAGACGAUUGCGGGUUCGAGUCCCGUAUGGGAUG | -0.281
GCUCCAUUGGCGUAAUGGUAACGCGUUUCCCUCCUAAGGAGACGACUGCGGGUUCGAGUCCCGUAUGGAUUG | -0.309
GCUCCAUUGGCGUAAUGGUAACGCGUUUCCCUCCUAAGGAGACGACUGCGGGUUCGAGUCCCGUAUGGAGUG | -0.101
GCUCCAUUGGCGUAAUGGUAACGCGUUUCCCUCCUAAGGAGAAGAUUGCGGGUUCGAGUCCCGUACGGGGCG | -0.236
GCUCCAUUGGCGUAAUGGUAACGCGUUUCCCUCCUAAGGAGAAGAUUGCGGGUUCGAGUCCCGUACGGGUCG | -0.152
GCUCCAUUGGCGUAAUGGUAACGCGUUUCCCUCCUAAGGAGAAGAUUGCGGGUUCGAGUCCCGUACGGAACG | -0.0382
GCUCCAUUGGCGUAAUGGUAACGCGUUUCCCUCCUAAGGAGAAGAUUGCGGGUUCGAGUCCCGUAUGGAUUG | -0.174
GCUCCAUUGGCGUAAUGGUAACGCGUUUCCCUCCUAAGGAGAAGACUGCGGGUUCGAGUCCCGUAAGGAUCG | -0.0448
GCUCCAUUGGCGUAAUGGUAACGCGUUUCCCUCCUAAGGAGAAGACUGCGGGUUCGAGUCCCGUAAGGAGUG | -0.106
GCUCCAUUGGCGUAAUGGUAACGCGUUUCCCUCCUAAGGAGAAGAUUGCGGGUUCGAGUCCCGUAUGGGUUG | -0.289
GCUCCAUUGGCGUAAUGGUAACGCGUUUCCCUCCUAAGGAGACGAUUGCGGGUUCGAGUCCCGUAUGGAAUG | -0.122
GCUCCAUUGGCGUAAUGGUAACGCGUUUCCCUCCUAAGGAGAAGAUUGCGGGUUCGAGUCCCGUAAGGAUUG | -0.172
GCUCCAUUGGCGUAAUGGUAACGCGUUUCCCUCCUAAGGAGAAGAUUGCGGGUUCGAGUCCCGUAAGGGUUG | -0.384
GCUCCAUUGGCGUAAUGGUAACGCGUUUCCCUCCUAAGGAGAAGACUGCGGGUUCGAGUCCCGUAUGGAACG | -0.217
GCUCCAUUGGCGUAAUGGUAACGCGUUUCCCUCCUAAGGAGAAGACUGCGGGUUCGAGUCCCGUAUGGGUCG | -0.138
GCUCCAUUGGCGUAAUGGUAACGCGUUUCCCUCCUAAGGAGAAGACUGCGGGUUCGAGUCCCGUAUGGGGCG | -0.0504
GCUCCAUUGGCGUAAUGGUAACGCGUUUCCCUCCUAAGGAGACGACUGCGGGUUCGAGUCCCGUAUGGAAUG | -0.148
GCUCCAUUGGCGUAAUGGUAACGCGUUUCCCUCCUAAGGAGAAGAUUGCGGGUUCGAGUCCCGUAUGGGAUG | -0.271
GCUCCAUUGGCGUAAUGGUAACGCGUUUCCCUCCUAAGGAGACGACUGCGGGUUCGAGUCCCGUACGGAAUG | -0.209
GCUCCAUUGGCGUAAUGGUAACGCGUUUCCCUCCUAAGGAGAAGAUUGCGGGUUCGAGUCCCGUACGGGUUG | -0.295
GCUCCAUUGGCGUAAUGGUAACGCGUUUCCCUCCUAAGGAGACGAUUGCGGGUUCGAGUCCCGUAUGGGUUG | -0.32
GCUCCAUUGGCGUAAUGGUAACGCGUUUCCCUCCUAAGGAGAAGACUGCGGGUUCGAGUCCCGUACGGGUCG | -0.115

Variant | yeast fitness (ln)
GCUCCAUUGGCGUAAUGGUAACGCGUUUCCCUCCUAAGGAGAAGACUGCGGGUUCGAGUCCCGUACGGGGCG | -0.252
GCUCCAUUGGCGUAAUGGUAACGCGUUUCCCUCCUAAGGAGAAGAUUGCGGGUUCGAGUCCCGUACGGAGUG | -0.239
GCUCCAUUGGCGUAAUGGUAACGCGUUUCCCUCCUAAGGAGAAGACUGCGGGUUCGAGUCCCGUACGGAUCG | -0.0574
GCUCCAUUGGCGUAAUGGUAACGCGUUUCCCUCCUAAGGAGAAGACUGCGGGUUCGAGUCCCGUACGGAGCG | -0.167
GCUCCAUUGGCGUAAUGGUAACGCGUUUCCCUCCUAAGGAGACGACUGCGGGUUCGAGUCCCGUAUGGGUUG | -0.351
GCUCCAUUGGCGUAAUGGUAACGCGUUUCCCUCCUAAGGAGACGACUGCGGGUUCGAGUCCCGUAUGGGGCG | -0.0511
GCUCCAUUGGCGUAAUGGUAACGCGUUUCCCUCCUAAGGAGACGACUGCGGGUUCGAGUCCCGUAUGGGUCG | -0.33
GCUCCAUUGGCGUAAUGGUAACGCGUUUCCCUCCUAAGGAGAAGAUUGCGGGUUCGAGUCCCGUAUGGAACG | -0.136
GCUCCAUUGGCGUAAUGGUAACGCGUUUCCCUCCUAAGGAGACGACUGCGGGUUCGAGUCCCGUAAGGAUCG | -0.0983
GCUCCAUUGGCGUAAUGGUAACGCGUUUCCCUCCUAAGGAGAAGAUUGCGGGUUCGAGUCCCGUACGGAUCG | -0.0585
GCUCCAUUGGCGUAAUGGUAACGCGUUUCCCUCCUAAGGAGAAGAUUGCGGGUUCGAGUCCCGUACGGAGCG | -0.0764
GCUCCAUUGGCGUAAUGGUAACGCGUUUCCCUCCUAAGGAGAAGAUUGCGGGUUCGAGUCCCGUAUGGAAUG | -0.119
GCUCCAUUGGCGUAAUGGUAACGCGUUUCCCUCCUAAGGAGACGACUGCGGGUUCGAGUCCCGUAUGGGGUG | -0.293
GCUCCAUUGGCGUAAUGGUAACGCGUUUCCCUCCUAAGGAGACGACUGCGGGUUCGAGUCCCGUAAGGAGUG | -0.0895
GCUCCAUUGGCGUAAUGGUAACGCGUUUCCCUCCUAAGGAGAAGACUGCGGGUUCGAGUCCCGUAUGGGGUG | -0.0741
GCUCCAUUGGCGUAAUGGUAACGCGUUUCCCUCCUAAGGAGAAGACUGCGGGUUCGAGUCCCGUAUGGAGUG | -0.0401
GCUCCAUUGGCGUAAUGGUAACGCGUUUCCCUCCUAAGGAGAAGAUUGCGGGUUCGAGUCCCGUAAGGAGUG | -0.228
GCUCCAUUGGCGUAAUGGUAACGCGUUUCCCUCCUAAGGAGAAGAUUGCGGGUUCGAGUCCCGUAAGGAAUG | -0.101
GCUCCAUUGGCGUAAUGGUAACGCGUUUCCCUCCUAAGGAGACGACUGCGGGUUCGAGUCCCGUAUGGAACG | -0.179
GCUCCAUUGGCGUAAUGGUAACGCGUUUCCCUCCUAAGGAGACGACUGCGGGUUCGAGUCCCGUAUGGGAUG | -0.35
GCUCCAUUGGCGUAAUGGUAACGCGUUUCCCUCCUAAGGAGAAGACUGCGGGUUCGAGUCCCGUAAGGGGUG | -0.0666
GCUCCAUUGGCGUAAUGGUAACGCGUUUCCCUCCUAAGGAGACGAUUGCGGGUUCGAGUCCCGUAUGGAUUG | -0.225
GCUCCAUUGGCGUAAUGGUAACGCGUUUCCCUCCUAAGGAGAAGACUGCGGGUUCGAGUCCCGUACGGGAUG | -0.0988
GCUCCAUUGGCGUAAUGGUAACGCGUUUCCCUCCUAAGGAGACGAUUGCGGGUUCGAGUCCCGUAUGGGUCG | -0.173
GCUCCAUUGGCGUAAUGGUAACGCGUUUCCCUCCUAAGGAGAAGAUUGCGGGUUCGAGUCCCGUAUGGAGCG | -0.0278

Variant | yeast fitness (ln)
GCUCCAUUGGCGUAAUGGUAACGCGUUUCCCUCCUAAGGAGAAGAUUGCGGGUUCGAGUCCCGUAUGGAUCG | -0.112
GCUCCAUUGGCGUAAUGGUAACGCGUUUCCCUCCUAAGGAGAAGACUGCGGGUUCGAGUCCCGUAUGGGUUG | -0.386
GCUCCAUUGGCGUAAUGGUAACGCGUUUCCCUCCUAAGGAGAAGAUUGCGGGUUCGAGUCCCGUAUGGAGUG | -0.0332
GCUCCAUUGGCGUAAUGGUAACGCGUUUCCCUCCUAAGGAGACGAUUGCGGGUUCGAGUCCCGUAUGGAGUG | -0.0215
GCUCCAUUGGCGUAAUGGUAACGCGUUUCCCUCCUAAGGAGACGAUUGCGGGUUCGAGUCCCGUAUGGAGCG | -0.0221
GCUCCAUUGGCGUAAUGGUAACGCGUUUCCCUCCUAAGGAGACGAUUGCGGGUUCGAGUCCCGUAUGGAUCG | -0.0567
GCUCCAUUGGCGUAAUGGUAACGCGUUUCCCUCCUAAGGAGAAGAUUGCGGGUUCGAGUCCCGUACGGGAUG | -0.172
GCUCCAUUGGCGUAAUGGUAACGCGUUUCCCUCCUAAGGAGAAGACUGCGGGUUCGAGUCCCGUACGGAUUG | -0.141
GCUCCAUUGGCGUAAUGGUAACGCGUUUCCCUCCUAAGGAGAAGACUGCGGGUUCGAGUCCCGUACGGGUUG | -0.309
GCUCCAUUGGCGUAAUGGUAACGCGUUUCCCUCCUAAGGAGACGACUGCGGGUUCGAGUCCCGUAUGGAGCG | -0.0396
GCUCCAUUGGCGUAAUGGUAACGCGUUUCCCUCCUAAGGAGACGACUGCGGGUUCGAGUCCCGUAUGGAUCG | -0.091
GCUCCAUUGGCGUAAUGGUAACGCGUUUCCCUCCUAAGGAGAAGAUUGCGGGUUCGAGUCCCGUACGGGGUG | -0.331
GCUCCAUUGGCGUAAUGGUAACGCGUUUCCCUCCUAAGGAGAAGAUUGCGGGUUCGAGUCCCGUAUGGGUCG | -0.284
GCUCCAUUGGCGUAAUGGUAACGCGUUUCCCUCCUAAGGAGAAGAUUGCGGGUUCGAGUCCCGUAUGGGGCG | -0.0335
GCUCCAUUGGCGUAAUGGUAACGCGUUUCCCUCCUAAGGAGACGACUGCGGGUUCGAGUCCCGUAAGGAAUG | -0.333
GCUCCAUUGGCGUAAUGGUAACGCGUUUCCCUCCUAAGGAGAAGACUGCGGGUUCGAGUCCCGUACGGGGUG | -0.216
GCUCCAUUGGCGUAAUGGUAACGCGUUUCCCUCCUAAGGAGAAGAUUGCGGGUUCGAGUCCCGUAAGGAUCG | -0.0453
GCUCCAUUGGCGUAAUGGUAACGCGUUUCCCUCCUAAGGAGAAGAUUGCGGGUUCGAGUCCCGUAAGGAGCG | -0.0252
GCUCCAUUGGCGUAAUGGUAACGCGUUUCCCUCCUAAGGAGAAGAUUGCGGGUUCGAGUCCCGUAUGGGGUG | -0.0479
GCUCCAUUGGCGUAAUGGUAACGCGUUUCCCUCCUAAGGAGACGAUUGCGGGUUCGAGUCCCGUACGGAAUG | -0.115
GCUCCAUUGGCGUAAUGGUAACGCGUUUCCCUCCUAAGGAGAAGAUUGCGGGUUCGAGUCCCGUAAGGGGUG | -0.188
GCUCCAUUGGCGUAAUGGUAACGCGUUUCCCUCCUAAGGAGAAGAUUGCGGGUUCGAGUCCCGUACGGAUUG | -0.123
GCUCCAUUGGCGUAAUGGUAACGCGUUUCCCUCCUAAGGAGAAGAUUGCGGGUUCGAGUCCCGUACGGAAUG | -0.119
GCUCCAUUGGCGUAAUGGUAACGCGUUUCCCUCCUAAGGAGAAGACUGCGGGUUCGAGUCCCGUAUGGAUCG | -0.203
GCUCCAUUGGCGUAAUGGUAACGCGUUUCCCUCCUAAGGAGAAGACUGCGGGUUCGAGUCCCGUAUGGAGCG | -0.0339
